# Source: the RNAGym collection of RNA variant scans (doi:10.1126/science.aae0568)
# This sample holds only a part of the variants without activity.
# B1: tRNA (parent)
# chain: GUUCCGUUGGCGUAAUGGUAACGCGUCUCCCUCCUAAGGAGAAGACUGCGGGUUCGAGUCCCGUACGGAACG
# Variants of: B1
# Experiment: yeast fitness relative to wild type (ratio to wild type); higher = fitter; tRNA-Arg(CCU), competitive growth, 37 C, YPD
# Method in brief: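 A pool of Saccharomyces cerevisiae strains, each with a tRNA-Arg(CCU) gene variant at the native genomic locus, was competed in YPD at 37°C for 24 hours across six parallel replicates. The variants had been chemically synthesised at a 3% per-site mutation rate over 69 sites, and gene amplicons before and after competition were read by 100-nucleotide paired-end sequencing. Darwinian fitness relative to wild type rested on changes in genotype frequencies. Genotypes required ≥ 100 starting reads, and estimates < 0.5 were set to 0.5.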
row,Variant,yeast fitness
1,U13G A57C,0.599
2,U2C U28A G52A,≤ 0.5
3,U3G G9C,0.573
4,U8C A57G,0.856
5,C5G C31U C33U A57U,≤ 0.5
6,C5G U7C C11G A40G A57U A70U,≤ 0.5
7,C33A G50A,0.545
8,G12C C49U U53C C60G,≤ 0.5
9,C30A G44A,0.88
10,C4A U8G A14U,0.524
11,A15U G38C G39A A43C C60G,0.569
12,G12A C22G C29U,0.551
13,C4U C34U A43C A69U,0.557
14,G18U G39A,0.594
15,C4A C5A,0.752
16,C5A C33U C46G C66G G67A A69C,≤ 0.5
17,A21C C29U A43G C66U,≤ 0.5
18,G6C G10A A36U G63A,≤ 0.5
19,C22U G44A C46G G51A C66G,≤ 0.5
20,G25C U28C A70C,0.563
21,U7G G12C G23C C29G,0.739

row,Variant,yeast fitness
1,A14U C22A U28A C30U U53A U54C,≤ 0.5
2,G6C U7G G17C C60G,0.574
3,C49U U53A,0.791
4,A14U C27G A37U,≤ 0.5
5,U19A G25A A37U A42G C55U,≤ 0.5
6,C5A U35G C60G,≤ 0.5
7,U3C C31A A42G A43G G68C,≤ 0.5
8,A20U U35A C46G C49U,≤ 0.5
9,C24G A45U G67A,≤ 0.5
10,A20G U47C,0.947
11,C22U A36U G56A C66U,≤ 0.5
12,G12C U13A U16G C24G A69U,≤ 0.5
13,C33U A43U C49A G50C C61U C66U,≤ 0.5
14,C30A C55U C62G,0.508
15,C5U A15G A42C C49A,≤ 0.5
16,G12A C34U A37U G41A C55U A69C,≤ 0.5
17,C4U C5G C29U U32A C33U,≤ 0.5
18,G6A C24U U54G A65U,≤ 0.5
19,C4U C55U C66A,≤ 0.5
20,A14C C30A C31G,≤ 0.5
21,C27U C49A,0.785

row,Variant,yeast fitness
1,A20G G38U A43C A57U,≤ 0.5
2,C22G C31U C49U,0.989
3,U13G U16C A42U G44A C49A,≤ 0.5
4,A42C U59G,0.752
5,C5U G10A C27G G48C C61G,≤ 0.5
6,U8G A37C G52C G58C,≤ 0.5
7,C24U C34A,0.783
8,G10C C27A C34A A40G C60U A65U,≤ 0.5
9,C33U A65C G68C,0.504
10,A14U G39C,0.507
11,C11A C31U A37C G51C C55G,≤ 0.5
12,C4A C11U A37C,0.537
13,C27A C46U G67A,0.699
14,U2G C33G C61A,≤ 0.5
15,G10C U47C,0.695
16,C4U A57U A70U,0.578
17,G25C G41C A42U C49A,≤ 0.5
18,G17C C49U G63C,≤ 0.5
19,U16C C29U C62U,0.508
20,G6A A40G A42G U59C,0.675
21,C5G C27A C49A,≤ 0.5

row,Variant,yeast fitness
1,U8A G12A,0.824
2,C4U C5G G41A,0.505
3,G18A G25C A43U A69C,≤ 0.5
4,C24G U28G C33U A42U G50A,≤ 0.5
5,U2C G18A G25A,0.599
6,G41A C55G C66U,≤ 0.5
7,C22U C30U A37G C66U,≤ 0.5
8,A36G A70G,0.914
9,A20C U28G A69C,0.714
10,A14C A36G C62U,≤ 0.5
11,C27U C31U U53C,0.678
12,G9C U32C A36G G52A,≤ 0.5
13,C5U C34U C60U,≤ 0.5
14,U13C C29G C62U A69C,0.537
15,C11G G17A C24U C29G,0.6
16,U32C A37C A57U,≤ 0.5
17,U8C A20U A57G,≤ 0.5
18,A15G C31U G58A,1.03
19,G17A U28G C30G A40C A42U,≤ 0.5
20,A14U C34A C46U,≤ 0.5
